# Measured values taken from ChEMBL document CHEMBL4627401, “Structure Optimization of Gatastatin for the Development of γ-Tubulin-Specific Inhibitor” (ACS Med Chem Lett, 2020).
# The source made the active and inactive calls. The calls are words filed in the database; no cut-off is given here.
# Key:
# Sus scrofa domesticus [1] = species on record: Sus scrofa domesticus; test: Inhibition of porcine brain tubulin polymerization assessed as residual tubulin polymerization at 30 uM in presence of 0.8 M glutamate incubated for 30 mins by SDS-PAGE analysis (reference value: 84.8 +/- 9.9 %)
# Summary of the method: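 Polymer was separated by ultracentrifugation (200,000g, 10 min, 25 °C), tubulin measured by 10% SDS-PAGE densitometry and expressed as % polymerized. Mean ± SD, three independent experiments.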
# HeLa [2] = test: Cytotoxicity against human HeLa cells assessed as cell viability at 100 uM incubated for 48 hrs by WST8 cells relative to control; type: functional; details: read-out: Activity
# HeLa [3] = test: Inhibition of gamma-tubulin nucleation in human HeLa cells at 100 uM incubated for 15 mins; type: cell-based
# HeLa [4] = test: Induction of microtubule depolymerization in human HeLa cells at 30 uM incubated for 24 hrs by immunofluorescence microscopy; type: functional, cell-based
# Summary of the method: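 Interphase HeLa cells were treated for 24 h at 30 μM, then the MT network structure was examined by microscopy.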
# HeLa [5] = test: Cytotoxicity against human HeLa cells assessed as reduction in cell viability incubated for 48 hrs by WST8 cells; type: functional, cell-based
# Summary of the method: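 HeLa cells were exposed to a range of concentrations for 48 h. Growth was read by WST-8 cell counting, and IC50 values were calculated from the resulting curves.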
# HeLa [6] = test: Inhibition of gamma-tubulin nucleation in human HeLa cells at 30 uM incubated for 15 mins; type: cell-based
# HeLa [7] = test: Inhibition of gamma-tubulin in human HeLa cells assessed as abnormal spindle formation at 30 uM incubated for 24 hrs by immunofluorescence microscopy analysis relative to control; type: cell-based
# Summary of the method: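 Exponentially growing HeLa cells were treated with 30 μM for 24 h, then spindle morphology was classified as normal bipolar, bipolar with misaligned chromosomes, or multipolar. More than 100 cells were scored per experiment. Mean ± SD, three independent experiments, with DMSO as control.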
# Homo sapiens = species on record: Homo sapiens; test: Inhibition of human gamma tubulin assessed as reduction in GTP binding to gamma-tubulin at 50 uM incubated for 15 mins by alpha-[32P]-GTP binding assay
# HeLa [8] = test: Inhibition of gamma-tubulin nucleation in human HeLa cells at 10 uM incubated for 15 mins; type: cell-based
# HeLa [9] = test: Inhibition of gamma-tubulin nucleation in human HeLa cells at 0.3 uM incubated for 15 mins; type: cell-based
# HeLa [10] = test: Inhibition of gamma-tubulin in human HeLa cells assessed as abnormal spindle formation incubated for 24 hrs by immunofluorescence microscopy analysis; type: cell-based
# HeLa [11] = test: Inhibition of gamma-tubulin in human HeLa cells assessed as abnormal spindle formation at 1 uM incubated for 24 hrs by immunofluorescence microscopy analysis relative to control; type: cell-based
# Sus scrofa domesticus [12] = species on record: Sus scrofa domesticus; test: Induction of porcine brain tubulin polymerization at 10 uM in presence of 0.2 M glutamate incubated for 30 mins by SDS-PAGE analysis (reference value: 36.3 +/- 8.1 %)
# HeLa [13] = test: Induction of microtubule depolymerization in human HeLa cells at 100 nM incubated for 6 hrs by immunofluorescence microscopic method; type: functional, cell-based
SMILES,Activity (Sus scrofa domesticus [1]),viability at 100 µM (HeLa [2]),inhibition (HeLa [3]),Activity (HeLa [4]),IC50 (HeLa [5]),inhibition (HeLa [6]),inhibition (HeLa [7]),inhibition (Homo sapiens),inhibition (HeLa [8]),inhibition (HeLa [9]),inhibition (HeLa [10]),inhibition (HeLa [11]),Activity (Sus scrofa domesticus [12]),Activity (HeLa [13])
COc1cc(-c2coc3cc(OCc4ccccc4)c(OC4CCCCO4)cc3c2=O)c(OC)c2c1OCO2 (centres undefined),69 to 92%,99.1%,inactive,inactive,> 100 µM,–,–,–,–,–,–,–,–,–
C=CCOc1cc2c(=O)c(-c3cc(OC)c4c(c3OC)OCO4)coc2cc1OCc1ccccc1,69 to 92%,–,–,inactive,9.9 µM,Active,–,–,–,–,–,–,–,–
COc1cc(-c2coc3cc(OCc4ccccc4)c(OC4CCCCO4)cc3c2=O)c(OC)c2c1OC(C)(C)O2 (centres undefined),69 to 92%,101%,–,inactive,> 100 µM,–,inactive,–,–,–,–,–,–,–
COc1cc2c(=O)c(-c3cc(OC)c4c(c3OC)OC(C)(C)O4)coc2cc1OCc1ccccc1,69 to 92%,100%,inactive,inactive,> 100 µM,–,inactive,–,–,–,–,–,–,–
COc1cc2c(=O)c(-c3ccc4c(c3)OCO4)coc2cc1OCc1ccccc1,69 to 92%,101%,inactive,inactive,> 100 µM,–,inactive,–,–,–,–,–,–,–
COc1cc2c(=O)c(-c3cc(OC)c4c(c3OC)OCO4)coc2cc1OCc1ccccc1,69 to 92%,–,–,inactive,10.5 µM,Active,Active,Active,inactive,–,–,–,–,–
C#CCOc1cc2c(=O)c(-c3cc(OC)c4c(c3OC)OC(C)(C)O4)coc2cc1OCc1ccccc1,69 to 92%,102%,–,inactive,> 100 µM,–,inactive,–,–,–,–,–,–,–
COc1cc(-c2coc3cc(OCc4ccccc4)c(OCc4ccccc4)cc3c2=O)c(OC)c2c1OC(C)(C)O2,69 to 92%,102%,–,inactive,> 100 µM,–,inactive,–,–,–,–,–,–,–
COc1cc(-c2coc3cc(OCc4ccccc4)c(O)cc3c2=O)c(OC)c2c1OC(C)(C)O2,69 to 92%,–,–,inactive,> 13 µM,–,inactive,–,–,–,–,–,–,–
C#CCOc1cc2c(=O)c(-c3cc(OC)c4c(c3OC)OCO4)coc2cc1OCc1ccccc1,69 to 92%,–,–,inactive,0.8 µM,Active,–,Active,–,Active,Dose-dependent effect,Active,–,–
COc1cc(-c2coc3cc(OCc4ccccc4)c(OCc4ccccc4)cc3c2=O)c(OC)c2c1OCO2,69 to 92%,–,–,inactive,1.1 µM,Active,–,–,–,–,–,Active,–,–
CC(=O)O[C@H]1C(=O)[C@@]2(C)[C@H]([C@H](OC(=O)c3ccccc3)[C@]3(O)C[C@H](OC(=O)[C@H](O)[C@@H](NC(=O)c4ccccc4)c4ccccc4)C(C)=C1C3(C)C)[C@]1(OC(C)=O)CO[C@@H]1C[C@@H]2O,–,–,–,–,–,–,–,–,–,–,–,–,91.6%,Active
C=CCOc1cc2c(=O)c(-c3cc(OC)c4c(c3OC)OC(C)(C)O4)coc2cc1OCc1ccccc1,69 to 92%,107%,–,inactive,> 100 µM,–,inactive,–,–,–,–,–,–,–
COc1cc2c(=O)c(-c3cc(OC)c(OC)c(OC)c3OC)coc2cc1OCc1ccccc1,69 to 92%,77.3%,–,inactive,> 100 µM,Active,65%,–,inactive,–,–,–,–,–
COc1cc2c(c(OC)c1OC)-c1ccc(OC)c(=O)cc1[C@@H](NC(C)=O)CC2,–,–,–,–,–,–,–,–,–,–,–,–,–,Active
COc1cc(-c2coc3cc(OCc4ccccc4)c(O)cc3c2=O)c(OC)c2c1OCO2,69 to 92%,–,–,inactive,5.8 µM,Active,–,–,–,–,–,–,–,–
